According to PMC5372383 (Nature, 2017):

Legend:
[1] = biological target: ENL YEATS mutants (alanine mutation of the “R-Kac”-binding residues), ITC; assay: ITC
HeLa cells = assay: JQ1 proliferation in HeLa cells; type: cell-based, human; settings: GFP, AF9 or ENL sgRNAs, n = 5
Outline: (§1)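 HeLa and U2OS cells were kept in DMEM with 10% FBS, 2 mM L-glutamine, penicillin/streptomycin and plasmocin. They were transduced with GFP, AF9 or ENL sgRNAs by spin infection at 1500 rcf, 35°C for 90 min, then selected or sorted 48 h after infection. Cells were treated with JQ1, and viability was measured by CellTiter-Glo luminescence.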

leukaemia cell lines = type: cell-based, human; settings: shENL vs shNT, MLL-rearranged leukaemia cells, n = 3
Outline: (§2)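 MLL-rearranged leukaemia lines were grown in RPMI with 10% FBS, 2 mM L-glutamine, penicillin/streptomycin and plasmocin. Cells were transduced with sgRNAs (MOLM-13) or shNT/shENL shRNAs (panel) by spin infection (1500 rcf, 35°C, 90 min), then selected or sorted 48 h post infection. They were exposed to JQ1 or DMSO, and viability was read by CellTiter-Glo luminescence. MOLM-13 proliferation was normalised to DMSO.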

MOLM-13 cells = assay: JQ1 proliferation / viability; type: cell-based, human; settings: MOLM-13, sgRNA depletion; proliferation normalized to DMSO, n = 5
Outline: as §2

U2OS cells = assay: JQ1 proliferation in U2OS cells; type: cell-based, human; settings: GFP, AF9 or ENL sgRNAs, n = 5
Outline: as §1

iCas9-MOLM-13 cells = assay: RNA-seq of JQ1-treated iCas9-MOLM-13 cells; type: cell-based, human; settings: iCas9-MOLM-13, 50 nM JQ1 24 h vs DMSO

| Compound | fold affinity drop against the wild type [1] [fold] | JQ1 sensitivity on ENL silencing, HeLa (HeLa cells) | JQ1 sensitivity on ENL silencing (leukaemia cell lines) | sensitivity to JQ1 on depletion of ENL or other SEC components (MOLM-13 cells) | JQ1 sensitivity on ENL silencing, U2OS (U2OS cells) | JQ1-induced transcriptional changes on ENL depletion, including MYC (iCas9-MOLM-13 cells) |
| --- | --- | --- | --- | --- | --- | --- |
| H3_(17–28)K27ac peptide (from UniProt P68431 18-29) | 2.3 | – | – | – | – | – |
| Cc1sc2c(c1C)C(c1ccc(Cl)cc1)=N[C@@H](CC(=O)OC(C)(C)C)c1nnc(C)n1-2 [JQ1] | – | not in HeLa | Increased JQ1 sensitivity | sensitized MOLM-13 cells | not in HeLa or U2OS cells | markedly enhanced JQ1-induced transcriptional changes |
